Assay results reported in ChEMBL document CHEMBL2163188, “Discovery of piragliatin--first glucokinase activator studied in type 2 diabetic patients” (J Med Chem, 2012).

Target: T1, Hexokinase-4 (Homo sapiens) (UniProt P35557)
T1 sequence (whole entry): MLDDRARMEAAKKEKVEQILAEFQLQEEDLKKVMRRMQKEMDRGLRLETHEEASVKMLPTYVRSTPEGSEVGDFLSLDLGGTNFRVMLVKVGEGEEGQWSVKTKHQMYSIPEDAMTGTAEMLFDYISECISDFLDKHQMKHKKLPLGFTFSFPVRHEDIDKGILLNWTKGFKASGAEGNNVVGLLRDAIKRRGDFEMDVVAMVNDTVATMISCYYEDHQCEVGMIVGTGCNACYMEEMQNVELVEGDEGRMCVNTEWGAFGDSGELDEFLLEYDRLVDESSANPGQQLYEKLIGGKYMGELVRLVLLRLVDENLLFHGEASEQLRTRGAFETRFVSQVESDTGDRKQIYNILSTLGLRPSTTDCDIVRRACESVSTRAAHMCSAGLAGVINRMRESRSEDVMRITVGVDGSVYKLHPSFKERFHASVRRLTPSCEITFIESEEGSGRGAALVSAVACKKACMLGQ
Experiment: Activation of human recombinant glucokinase assessed as concentration required for 1.5 fold increase in enzymatic activity
Method in brief: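 Human recombinant GK; activator at fixed concentrations from ∼0.010 to 30 μM, each in duplicate, with glucose held at 5 mM. SC1.5 is the activator concentration giving a 1.5-fold rise in enzymatic activity over untreated GK. Assay CV was about 15%.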

Row | SMILES | Activity [µM]
1 | CS(=O)(=O)c1ccc(C(CC2CCCC2)C(=O)Nc2nccs2)cc1C#N (racemic) | 0.188
2 | CS(=O)(=O)c1ccc(C(CC2CCCC2)C(=O)Nc2nccs2)cc1C(F)(F)F (racemic) | 0.068
3 | CS(=O)(=O)c1ccc(C(CC2CCCC2)C(=O)Nc2nccs2)cc1Cl (racemic) | 0.119
